Measured values from PMC3152797 (Cancer chemotherapy and pharmacology, 2009).
Where two headings read alike, the source gives them in different places.

Columns and labels:
[1] = tested on: HSC70 (HSPA8); assay: HSC70; assay type: cell-based, human; conditions: HEL cells, Fig. 1b
Method in brief: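 HEL human erythroleukemia cells were washed and resuspended in serum-free RPMI 1640 (1.2 × 10⁷ cells/200 μl). They were electroporated at 250 V and 250 μF (2-mm gap) with 200 nM HSPA1A/B siRNA, a two-mismatch control, or media only. Test compounds were added for the last 6 h of a 48-h incubation. Read-out was western blot with ECL detection, normalized to actin, at least triplicate.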

[2] = tested on: P-STAT3; assay: Down-regulation of P-STAT3; assay type: cell-based; conditions: Homo sapiens, HEL, read-out: IC50 for P-STAT3 down-regulation
[3] = tested on: HEL cells; assay: Drug-drug effect on cell survival / cell death; assay type: cell-based, human; conditions: for Cell death: 48 h
[4] = background statement, no reference given; cited from earlier work

Q: For CO[C@H]1/C=C\C=C(/C)C(=O)NC2=CC(=O)C(NCCN(C)C)=C(C[C@@H](C)C[C@H](OC)[C@H](O)[C@@H](C)/C=C(\C)[C@@H]1OC(N)=O)C2=O [17-DMAG, 17-(dimethyl-aminoethylamino)-17-demethoxygeldanamycin], which “Effect on HSC70 (HSPA8) expression” value [1] is on record?
A: Its value is “affected by neither”.

Q: And the IC50 ([2]; 6 h)?
A: The IC50 was 450 nM.

Q: And the IC50 [2]?
A: The IC50 was 157 nM.

Q: What about the Cell death ([3]; 50% of the IC50, with HSP70 siRNA added) of the same compound?
A: The Cell death was 50%.

Q: And the Cell death ([3]; 50% of the IC50, without siRNA)?
A: The Cell death was ~ 10%.

Q: Which “Effect on cell survival” value ([3]; HEL cells) does the source give for “control-siRNA: version of HSPA1 siRNA with two mismatches, 5′-CGACCGAGACAAGCGCAAG-3′, used as control (chemistry not given here)” here?
A: Its value is “no effect”.

Q: Which Solubility [4] does the source give for C=CCNC1=C2C[C@@H](C)C[C@H](OC)[C@H](O)[C@@H](C)/C=C(\C)[C@H](OC(N)=O)[C@@H](OC)/C=C\C=C(/C)C(=O)NC(=CC1=O)C2=O [17-AAG, 17-allylamino-17-demethoxygeldanamycin] here?
A: The Solubility was “poor solubility”.
